Measured values from ChEMBL document CHEMBL1131566, “(E)-3-(2-(N-phenylcarbamoyl)vinyl)pyrrole-2-carboxylic acid derivatives. A novel class of glycine site antagonists” (J Med Chem, 1998).
Blank lines part the entries; values can stand above or below the molecule they belong to.

Assays:
[1] = target: T1, Glutamate receptor ionotropic, NMDA 1 (Rattus norvegicus, UniProt P35439); assay: (§1) Inhibition of binding of [3H]glycine to N-methyl-D-aspartate glutamate receptor 1 from crude synaptic membranes prepared from adult rat cerebral cortex.; type: tissue-based
Method in brief: (§2)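 Crude synaptic membranes from adult rat cerebral cortex are incubated 20 min at 4 °C in 50 mM Tris/citrate pH 7.10 with 20 nM [³H]glycine. Compounds come from 5 mM DMSO stocks, seven concentrations (0.1 nM to 100 μM) in duplicate, with a reference control. Ki is fitted by nonlinear curve fitting from ≥6-point curves, geometric mean of ≥3 experiments. Displacement at 100 μM is given as %SB.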

[2] = target: T1, Glutamate receptor ionotropic, NMDA 1; assay: as §1; type: tissue-based; remark: listed apart in the source
[3] = target: Glutamate receptor ionotropic, NMDA 1 (Rattus norvegicus) (UniProt P35439); assay: as §1; type: tissue-based; method in brief: as §2
[4] = target: T2, Glutamate NMDA receptor (Rattus norvegicus) (UniProt P35439+Q00959+Q00960+Q00961+Q62645+Q8VHN2+Q9R1M7); assay: Displacement of the ligand in the N-methyl-D-aspartate glutamate receptor at 100 uM represented by the percent of specific binding(%SB); type: protein-complex assay
[5] = target: Glutamate receptor ionotropic, NMDA 1 (Rattus norvegicus) (UniProt P35439); assay: Displacement of [3H]glycine binding to N-methyl-D-aspartate glutamate receptor 1 at 100 uM represented by the percent of specific binding(%SB); method in brief: as §2
[6] = target: T3, Glutamate receptor ionotropic, AMPA (Rattus norvegicus) (UniProt P19491+P19492+P19493+P19490); assay: Displacement of the ligand in the Ionotropic glutamate receptor AMPA site at 100 uM represented by the percent of specific binding(%SB); type: protein-complex assay
Method in brief: (§3)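 Rat cortical membrane binding, inhibition of [³H]CPP (NMDA glutamate site), [³H]AMPA or [³H]kainic acid. Compounds come from 5 mM DMSO stocks and are tested in duplicate at five concentrations (10 nM to 100 μM); a reference compound is included as control. Displacement at 100 μM is given as % specific binding.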

[7] = target: Glutamate receptor ionotropic, kainate; assay: Inhibition of binding of [3H]-kainic acid to Ionotropic glutamate receptor kainate in crude synaptic membranes prepared from adult rat cerebral cortex.; type: cell membranes; method in brief: as §3
Glutamate NMDA receptor = assay: Compound was evaluated for its ability ot displace [3H]CPP binding to N-methyl-D-aspartate glutamate receptor; type: protein-complex assay; method in brief: as §3
[8] = target: Glutamate receptor ionotropic, kainate (Rattus norvegicus) (UniProt P22756+Q01812+P42260+P42264+Q63273); assay: Displacement of [3H]-kainic acid in the Ionotropic glutamate receptor kainate at 100 uM represented by the percent of specific binding (%SB); type: protein-complex assay; method in brief: as §3
[9] = target: T4, Glutamate receptor ionotropic, AMPA (Rattus norvegicus, UniProt P19490+P19491+P19492+P19493); assay: (§4) Displacement of the [3H]AMPA binding to Ionotropic glutamate receptor AMPA at 100 uM represented by the percent of specific binding(%SB); type: protein-complex assay; method in brief: as §3
[10] = target: T3, Glutamate receptor ionotropic, AMPA (Rattus norvegicus); assay: as §4; type: protein-complex assay; method in brief: as §3
[11] = target: Glutamate receptor ionotropic, NMDA 1 (Rattus norvegicus) (UniProt P35439); assay: Compound was evaluated for its ability to displace [3H]-TCP binding to N-methyl-D-aspartate glutamate receptor 1. alpha value 0 indicates full antagonist.
Method in brief: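 [³H]TCP binding runs 2 h at 30 °C in Tris/5mM HCl pH 7.7 with 1 μM glutamic acid. Nonspecific binding is defined with 30 μM (+)-MK801. Glycine concentration-response curves are run in the presence of increasing test-compound concentrations to derive α.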

[12] = target: T2, Glutamate NMDA receptor (Rattus norvegicus); assay: Displacement of the [3H]CPP binding to N-methyl-D-aspartate glutamate receptor at 100 uM represented by the percent of specific binding(%SB); type: protein-complex assay; method in brief: as §3
[13] = target: T4, Glutamate receptor ionotropic, AMPA; assay: Inhibition of binding of [3H]AMPA to Ionotropic glutamate receptor AMPA; type: protein-complex assay; method in brief: as §3
[14] = target: Glutamate receptor ionotropic, kainate; assay: Inhibition of binding of [3H]-kainic acid to Ionotropic glutamate receptor kainate; type: protein-complex assay; method in brief: as §3
[15] = Displacement of the [3H]CPP binding to NMDA receptor/glutamate site at 100 uM represented by the percent of specific binding(%SB); method in brief: as §3
[16] = Compound was evaluated for its ability ot displace [3H]CPP binding to NMDA receptor/glutamate site; method in brief: as §3

- Ki [1]: 617 nM
Structure (SMILES): O=C(/C=C/c1c(C(=O)O)[nH]c2c1CCCC2)Nc1ccccc1

- Ki [1]: 776 nM
Structure (SMILES): CCc1[nH]c(C(=O)O)c(/C=C/C(=O)Nc2ccccc2)c1C

- Ki [1]: 316 nM
Structure (SMILES): Cc1[nH]c(C(=O)O)c(/C=C/C(=O)Nc2ccccc2)c1Cl

- Ki [1]: 6760 nM
Structure (SMILES): CCOc1c(C)[nH]c(C(=O)O)c1/C=C/C(=O)Nc1ccccc1

- Ki [1]: 6170 nM
Structure (SMILES): Cc1c(C(C)C)[nH]c(C(=O)O)c1/C=C/C(=O)Nc1ccccc1

- SB [4]: 0%
- SB [5]: 100%
- SB [6]: 11%
- Log Ki [7]: > -4
- Log Ki (Glutamate NMDA receptor): > -4
- Ki [1]: 57.5 nM
- SB [8]: 0%
- IC50 [9]: > 100000 nM
Structure (SMILES): Cc1[nH]c(C(=O)O)c(/C=C/C(=O)Nc2ccccc2)c1Br

- Ki [1]: 5750 nM
Structure (SMILES): CC(=O)c1c(C)[nH]c(C(=O)O)c1/C=C/C(=O)Nc1ccccc1

- Ki [1]: 3310 nM
Structure (SMILES): O=C(/C=C/c1c(Br)c[nH]c1C(=O)O)Nc1ccccc1

- SB [10]: 0%
- SB [5]: 100%
- Alpha [11]: 0
- SB [12]: 0%
- IC50 [13]: > 100000 nM
- Log Ki (Glutamate NMDA receptor): > -4
- Ki [1]: 200 nM
- SB [8]: 9%
- Log Ki [14]: > -4
Structure (SMILES): Cc1[nH]c(C(=O)O)c(/C=C/C(=O)Nc2ccccc2)c1C

- Ki [1]: 63100 nM
Structure (SMILES): Cc1cc(/C=C/C(=O)Nc2ccccc2)c(C(=O)O)[nH]1

- Ki [1]: 4790 nM
Structure (SMILES): Cc1[nH]c(C(=O)O)c(/C=C/C(=O)Nc2ccccc2)c1OCc1ccccc1

- SB [10]: 10%
- SB [5]: 100%
- SB [15]: 0%
- Log Ki [16]: > -4
- IC50 [13]: > 100000 nM
- Ki [1]: 11.2 nM
- SB [8]: 5%
- Log Ki [14]: > -4
Structure (SMILES): O=C(/C=C/c1c(C(=O)O)[nH]c(Br)c1Br)Nc1ccccc1

- Ki [1]: 1150 nM
Structure (SMILES): O=C(/C=C/c1c(C(=O)O)[nH]c2c1CCC2)Nc1ccccc1

- Ki [1]: 832 nM
Structure (SMILES): CCc1c(C)[nH]c(C(=O)O)c1/C=C/C(=O)Nc1ccccc1

- Ki [1]: 35.5 nM
Structure (SMILES): O=C(/C=C/c1c(C(=O)O)[nH]c(I)c1I)Nc1ccccc1

- Ki [1]: 398 nM
Structure (SMILES): Cc1[nH]c(C(=O)O)c(/C=C/C(=O)Nc2ccccc2)c1C(C)C

- Ki [1]: 42.7 nM
Structure (SMILES): Cc1[nH]c(C(=O)O)c(/C=C/C(=O)Nc2ccccc2)c1I

Second part, the molecule before the results:

Structure (SMILES): O=C(O)CCc1c(C(=O)O)[nH]c2cc(Cl)cc(Cl)c12
- IC50 [2]: 140 nM

Structure (SMILES): Cc1[nH]c(C(=O)O)c(/C=C/C(=O)Nc2ccccc2)c1-c1ccccc1
- Ki [1]: > 100000 nM

Structure (SMILES): O=C(O)c1cc(O)c2c(I)cc(Cl)cc2n1
- IC50 [2]: 32 nM

Structure (SMILES): Cc1ccc2c(O)cc(=O)c(=O)[nH]c2c1
- Kb [3]: 470 nM

Structure (SMILES): O=C(/C=C/c1cc(-c2ccccc2)[nH]c1C(=O)O)Nc1ccccc1
- Ki [1]: > 100000 nM

Structure (SMILES): Cc1c(-c2ccccc2)[nH]c(C(=O)O)c1/C=C/C(=O)Nc1ccccc1
- Ki [1]: > 100000 nM

Structure (SMILES): Cc1c(-c2ccc(Cl)cc2Cl)[nH]c(C(=O)O)c1/C=C/C(=O)Nc1ccccc1
- Ki [1]: > 100000 nM

Structure (SMILES): O=C(/C=C/c1cc[nH]c1C(=O)O)Nc1ccccc1
- Ki [1]: > 100000 nM

Structure (SMILES): Oc1ccc(-c2c(O)nc3cc(Cl)cc(Cl)c3c2O)cc1
- IC50 [2]: 13 nM

Structure (SMILES): O=C(/C=C/c1c(C(=O)O)[nH]c(-c2ccccc2)c1-c1ccccc1)Nc1ccccc1
- Ki [1]: > 100000 nM

Structure (SMILES): O=C(/C=C/c1c(C(=O)O)[nH]c2cc(Cl)cc(Cl)c12)Nc1ccccc1
- SB [3]: 100%
- Alpha [11]: 0

Structure (SMILES): Cc1c(/C=C/C(=O)Nc2ccccc2)c(C(=O)O)n(C)c1C
- Ki [1]: > 100000 nM

Structure (SMILES): O=C(/C=C/c1c(-c2ccccc2)c[nH]c1C(=O)O)Nc1ccccc1
- Ki [1]: > 100000 nM

Structure (SMILES): O=C(Nc1ccccc1)N[C@H]1C[C@H](C(=O)O)Nc2cc(Cl)cc(Cl)c21
- IC50 [2]: 7.8 nM

Structure (SMILES): O=C(/C=C/c1c(C(=O)O)[nH]c(-c2ccccc2)c1Br)Nc1ccccc1
- Ki [1]: > 100000 nM
